Test results: ChEMBL document CHEMBL1156908, “Characterization of tunable piperidine and piperazine carbamates as inhibitors of endocannabinoid hydrolases” (J Med Chem, 2010)
The source made the active and inactive calls. No cut-off for these calls is given here.

Assays:
[1] = molecular target: T1, Fatty-acid amide hydrolase 1 (Mus musculus, UniProt O08914); experiment: Inhibition of FAAH in mouse brain membrane; type: cell membranes
T1 sequence (O08914 whole entry): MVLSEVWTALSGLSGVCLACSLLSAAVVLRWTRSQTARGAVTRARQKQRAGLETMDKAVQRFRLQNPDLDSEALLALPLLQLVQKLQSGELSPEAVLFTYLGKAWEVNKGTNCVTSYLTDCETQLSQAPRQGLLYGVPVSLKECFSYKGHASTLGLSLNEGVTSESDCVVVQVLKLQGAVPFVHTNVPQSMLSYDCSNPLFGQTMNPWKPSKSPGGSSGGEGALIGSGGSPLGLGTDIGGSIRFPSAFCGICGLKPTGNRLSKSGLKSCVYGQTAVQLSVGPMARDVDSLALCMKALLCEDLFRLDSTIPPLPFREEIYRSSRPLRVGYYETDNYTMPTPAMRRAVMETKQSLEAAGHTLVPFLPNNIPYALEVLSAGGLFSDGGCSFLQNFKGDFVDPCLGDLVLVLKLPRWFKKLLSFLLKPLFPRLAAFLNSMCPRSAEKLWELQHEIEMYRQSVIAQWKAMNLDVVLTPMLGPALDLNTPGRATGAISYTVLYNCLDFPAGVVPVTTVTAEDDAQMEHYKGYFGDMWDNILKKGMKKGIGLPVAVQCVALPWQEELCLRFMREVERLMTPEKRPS
Outline: (§1)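 Mouse brain membrane fraction (Dounce homogenized in PBS pH 7.5, 1,400 × g debris spin, 64,000 × g 45 min pellet, resuspended) at 1 mg/ml in PBS. Inhibitor preincubated 30 min at 37°C, then FP-rhodamine 1 μM final for 30 min at 25°C. SDS-PAGE with in-gel fluorescence scanning. IC50 from fitted integrated band intensities, mean of at least triplicates.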

[2] = molecular target: T2, Monoglyceride lipase (Mus musculus, UniProt O35678); experiment: Inhibition of MAGL in mouse brain membrane; type: cell membranes; outline: as §1
T2 sequence (O35678 whole entry): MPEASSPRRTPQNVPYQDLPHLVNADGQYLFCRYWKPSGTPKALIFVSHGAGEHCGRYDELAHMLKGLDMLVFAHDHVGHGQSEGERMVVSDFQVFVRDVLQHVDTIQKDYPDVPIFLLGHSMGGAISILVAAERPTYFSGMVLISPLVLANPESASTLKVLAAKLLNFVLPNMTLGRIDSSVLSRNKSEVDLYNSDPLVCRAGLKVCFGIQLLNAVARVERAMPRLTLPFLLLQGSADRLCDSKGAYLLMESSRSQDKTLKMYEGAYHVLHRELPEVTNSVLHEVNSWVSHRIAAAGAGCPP

[3] = molecular target: T3, Monoacylglycerol lipase ABHD6 (Mus musculus, UniProt Q8R2Y0); experiment: Inhibition of ABHD6 in mouse brain membrane; type: cell membranes; outline: as §1
T3 sequence (Q8R2Y0 whole entry): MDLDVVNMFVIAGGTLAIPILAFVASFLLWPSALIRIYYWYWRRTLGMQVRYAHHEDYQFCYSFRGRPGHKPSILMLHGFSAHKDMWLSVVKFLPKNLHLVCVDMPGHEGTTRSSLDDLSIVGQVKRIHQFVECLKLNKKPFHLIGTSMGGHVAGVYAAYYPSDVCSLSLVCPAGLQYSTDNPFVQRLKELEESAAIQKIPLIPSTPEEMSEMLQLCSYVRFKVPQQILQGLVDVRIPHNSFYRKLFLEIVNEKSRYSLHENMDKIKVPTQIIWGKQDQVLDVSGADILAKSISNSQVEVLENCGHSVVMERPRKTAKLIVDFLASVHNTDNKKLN

[4] = molecular target: T4, Patatin-like phospholipase domain-containing protein 6 (Mus musculus, UniProt Q3TRM4); experiment: Inhibition of NTE in mouse brain membrane; type: cell membranes; outline: as §1
T4 sequence (Q3TRM4 whole entry): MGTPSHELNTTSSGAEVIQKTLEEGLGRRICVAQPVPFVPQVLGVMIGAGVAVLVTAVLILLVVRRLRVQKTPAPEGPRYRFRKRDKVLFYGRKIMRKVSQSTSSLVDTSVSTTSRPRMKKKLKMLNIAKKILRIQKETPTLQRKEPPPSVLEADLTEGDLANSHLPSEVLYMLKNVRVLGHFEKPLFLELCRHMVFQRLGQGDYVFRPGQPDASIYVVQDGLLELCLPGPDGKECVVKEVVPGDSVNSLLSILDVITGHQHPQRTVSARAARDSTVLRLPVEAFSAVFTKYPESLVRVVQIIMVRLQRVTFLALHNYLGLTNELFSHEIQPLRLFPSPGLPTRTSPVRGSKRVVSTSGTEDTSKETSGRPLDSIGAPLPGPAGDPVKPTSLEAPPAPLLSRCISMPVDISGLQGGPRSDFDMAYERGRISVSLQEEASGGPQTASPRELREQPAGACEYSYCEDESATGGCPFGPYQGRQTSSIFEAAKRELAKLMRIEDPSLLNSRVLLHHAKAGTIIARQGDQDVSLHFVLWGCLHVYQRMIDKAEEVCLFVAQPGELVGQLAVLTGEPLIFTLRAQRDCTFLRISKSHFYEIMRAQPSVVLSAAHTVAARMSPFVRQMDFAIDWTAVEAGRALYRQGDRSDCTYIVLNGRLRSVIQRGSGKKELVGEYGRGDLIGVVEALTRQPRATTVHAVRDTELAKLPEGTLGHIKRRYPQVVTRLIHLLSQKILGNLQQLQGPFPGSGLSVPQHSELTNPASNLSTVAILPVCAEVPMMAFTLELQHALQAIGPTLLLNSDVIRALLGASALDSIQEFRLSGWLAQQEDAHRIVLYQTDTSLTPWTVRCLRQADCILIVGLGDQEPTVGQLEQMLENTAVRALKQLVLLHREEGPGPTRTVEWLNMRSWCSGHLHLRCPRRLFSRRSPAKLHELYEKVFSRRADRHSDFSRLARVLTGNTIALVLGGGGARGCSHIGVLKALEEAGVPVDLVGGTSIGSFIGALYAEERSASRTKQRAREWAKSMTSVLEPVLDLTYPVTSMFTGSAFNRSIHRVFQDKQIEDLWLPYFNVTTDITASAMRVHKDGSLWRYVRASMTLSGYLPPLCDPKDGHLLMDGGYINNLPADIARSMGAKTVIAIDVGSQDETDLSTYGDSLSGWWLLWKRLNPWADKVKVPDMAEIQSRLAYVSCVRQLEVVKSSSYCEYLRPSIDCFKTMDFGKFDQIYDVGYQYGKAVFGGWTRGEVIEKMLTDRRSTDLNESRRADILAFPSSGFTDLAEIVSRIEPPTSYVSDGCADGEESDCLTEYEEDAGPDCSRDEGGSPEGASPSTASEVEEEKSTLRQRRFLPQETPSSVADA

[5] = molecular target: T5, Patatin-like phospholipase domain-containing protein 6 (Mus musculus) (UniProt Q3TRM4); experiment: Inhibition of NTE in mouse brain membrane at 100 uM; type: cell membranes
T5 sequence (whole entry): T4 sequence (Q3TRM4 whole entry)
Outline: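 Competitive ABPP on mouse brain membrane proteome at 1 mg/ml in PBS. Inhibitor at 100 μM for 30 min at 37°C, then FP-rhodamine 1 μM final for 30 min at 25°C. SDS-PAGE and in-gel fluorescence scanning. Percent loss of NTE band labeling.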

[6] = species on record: Mus musculus; experiment: Selectivity ratio of IC50 for mouse FAAH to IC50 for mouse MAGL
Outline: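 Competitive ABPP on mouse brain membrane proteome (Dounce-homogenized in PBS pH 7.5, 64,000 × g pellet, resuspended), diluted to 1 mg/ml in PBS. Inhibitor preincubated 30 min at 37°C, then FP-rhodamine 1 μM final for 30 min at 25°C. SDS-PAGE and in-gel fluorescence scanning. IC50s for FAAH and MAGL come from integrated band intensities, means of ≥3 runs; the ratio is taken from these.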

[7] = tested on: Mus musculus; experiment: In vivo inhibition of FAAH in mouse at 20 mg/kg, ip; type: functional, organism-based; set-up: dose 20 mg/kg
[8] = tested on: Mus musculus; experiment: In vivo inhibition of FAAH in mouse at 100 mg/kg, po; type: functional, organism-based; set-up: dose 100 mg/kg
[9] = tested on: Mus musculus; experiment: In vivo inhibition of MAGL in mouse at 20 mg/kg, ip; type: functional, organism-based; set-up: dose 20 mg/kg
[10] = tested on: Mus musculus; experiment: In vivo inhibition of MAGL in mouse at 100 mg/kg, po; type: functional, organism-based; set-up: dose 100 mg/kg
[11] = tested on: Mus musculus; experiment: Toxicity in mouse assessed as death at 20 mg/kg, ip for 6 days; type: organism-based; set-up: dose 20 mg/kg, route intraperitoneal; settings: in vivo, 144 h

Structure (SMILES)	IC50 [1] [nM]	IC50 [2] [nM]	IC50 [3] [nM]	IC50 [4] [nM]	inhibition [5] [%]	Ratio IC50 [6]	Activity [7]	Activity [8]	Activity [9]	Activity [10]	Activity [11]
O=C(Oc1ccc([N+](=O)[O-])cc1)N1CCN(Cc2cccc(Oc3ccccn3)c2)CC1	40	50	60	1270	73	–	–	–	–	–	–
O=C(Oc1ccc([N+](=O)[O-])cc1)N1CCN(Cc2cc(Br)ccc2O)CC1	720	90	130	3240	73	–	–	–	–	–	–
O=C(Oc1ccc([N+](=O)[O-])cc1)N1CCN(Cc2ccc(-c3ccccc3OC(F)(F)F)o2)CC1	5	70	180	570	81	–	–	–	–	–	–
O=C(Oc1ccc([N+](=O)[O-])cc1)N1CCN(Cc2cccc(Oc3cc(Cl)cc(Cl)c3)c2)CC1	> 100000	> 100000	> 100000	> 100000	0	–	–	–	–	–	–
O=C(Oc1ccc([N+](=O)[O-])cc1)N1CCN(C2c3ccccc3Oc3ccccc32)CC1	9000	6120	2120	–	–	2	–	–	–	–	–
O=C(Oc1ccc([N+](=O)[O-])cc1)N1CCC(C(O)(c2ccccc2)c2ccccc2)CC1	4340	690	1100	–	–	6	–	–	–	–	–
COc1ccc(C(c2ccc(OC)cc2)C2CCN(C(=O)Oc3ccc([N+](=O)[O-])cc3)CC2)cc1	40100	73	550	–	–	549	–	–	–	–	–
Cc1ccc(Oc2cccc(CN3CCN(C(=O)Oc4ccc([N+](=O)[O-])cc4)CC3)c2)cc1	40	500	1130	3000	70	–	–	–	–	–	–
O=C(Oc1ccc([N+](=O)[O-])cc1)N1CCN(C(c2ccc(F)cc2)c2ccc(F)cc2)CC1	5410	200	900	–	–	27	–	–	–	–	–
O=C(Oc1ccc([N+](=O)[O-])cc1)N1CCN(Cc2cccc(Oc3cccc(C(F)(F)F)c3)c2)CC1	5	300	320	14400	57	–	–	–	–	–	–
COc1ccc(C(O)(c2ccc(OC)cc2)C2CCN(C(=O)Oc3ccc([N+](=O)[O-])cc3)CC2)cc1	2660	40	2110	–	–	68	–	–	–	–	–
COc1ccc(Oc2cccc(CN3CCN(C(=O)Oc4ccc([N+](=O)[O-])cc4)CC3)c2)cc1	90	130	460	2900	60	–	–	–	–	–	–
O=C(Oc1ccc([N+](=O)[O-])cc1)N1CCN(Cc2cccc(Oc3ccccc3)c2)CC1	13	–	50	> 50000	50	–	inactive	inactive	inactive	inactive	Non-toxic
